What was measured:
[1] = melting temperature; fluorescence melt of hairpins on a sequencing array, two-state fit, raised by 9.35 °C to match UV melts; details: sodium 0.088 M
Summary of the method: (§1)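 Folding enthalpy and melting temperature were estimated with bootstrapped two-state fits and combined across four replicates by inverse-variance weighting, with fitted temperatures raised by 9.35 °C to match UV melts. The data were Cy3 fluorescence of library hairpins, with annealed Cy3 and quencher oligos, on a sequenced MiSeq flow cell in 50 mM Na-HEPES pH 8.0, 25 mM NaCl, imaged in 2.5 °C steps up to 60 °C and normalised to pre-quench Cy3 and control constructs.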

[2] = folding enthalpy; higher = less favourable; fluorescence melt of hairpins on a sequencing array, two-state fit; details: sodium 0.088 M
Summary of the method: as §1

| Sequence | Tm [1] [°C] | folding enthalpy [2] [kcal/mol] |
| --- | --- | --- |
| GCGAATGGAAACACTCGC ((((.((....)).)))) | 46.2 | -35.2 |
| GCGTAGCGAAAGCTGGGC ((..(((....)))..)) | 49.3 | -12.1 |
| GTCTAGAAATAGAC (((((....))))) | 40.5 | -14.9 |
| GCGCAGCGAAAGCAGAGC ((.(.((....)).).)) | 54.6 | -15.7 |
| GGGGGAGAAATCCCCC ((((((....)))))) | 65.5 | -29.9 |
| GATCCCGCCCGGGATC ((((((....)))))) | 67.1 | -32.8 |
| GATCATCGGATGATC ((((((...)))))) | 45.9 | -36.9 |
| GATCTTCTGCAAGATC ((((((....)))))) | 42.9 | -22 |
| GGATGTCGAAAGACTTCC (((.(((....))).))) | 51.5 | -39.6 |
| GAATCTGGAAACAGATCC (.(((((....))))).) | 33.1 | -17.1 |
| GCGACGGGAAACCACCGC (((..((....))..))) | 40.2 | -25.4 |
| GAGTCACGAAAGTGTCTC (((.(((....))).))) | 49.8 | -30 |
| GGGCGCGAAAGCGGGCCC ((((((....)))..))) | 64.8 | -13.4 |
| GATCTTTGAGAAGATC ((((((....)))))) | 46 | -31.6 |
| GATGCGGCGAAAGCCATC (((..(((....)))))) | 29.2 | -11.6 |
| GACTTCCGAAAGGACGTC (((.(((....))).))) | 48.9 | -32.3 |
| GATCCGATACGGATC ((((((...)))))) | 59.6 | -32.7 |
| GTAGCGCGAAAGCGGTAC (((.(((....))).))) | 68.8 | -25.3 |
| GACATGCGAAAGCACGTC (((.(((....))).))) | 52.4 | -26.3 |

| Sequence | Tm [1] [°C] | folding enthalpy [2] [kcal/mol] |
| --- | --- | --- |
| GCGGGGGGAAACCCCTGC ((.((((....)))).)) | 61.9 | -31.9 |
| GGGAGCGAAAGCTGCCCC ((((((....)))..))) | 58.1 | -12.6 |
| GCTACGCGAAAGCGGTGC ((..(((....)))..)) | 56 | -16 |
| GGGTATGGAAACATGTCC ((..(((....)))..)) | 34 | -15.6 |
| GCAGCGGGAAACCACTGC ((((.((....)).)))) | 52.2 | -43.3 |
| GATCTGACCCAGATC ((((((...)))))) | 47.7 | -37.4 |
| GCCCCTGGAAACAAGGGC ((((.((....)).)))) | 46.1 | -28.8 |
| GAGGTAGGAAACTATCTC (((.(((....))).))) | 38.7 | -26.6 |
| GCTGTTCGAAAGAAAGC (((.(((....)))))) | 36.7 | -15.6 |
| CGCGGAGAGTCCGCG ((((((...)))))) | 69 | -27 |
| GGAAGCGAAAGCTAATCC ((((((....)))..))) | 26.7 | -12 |
| GTGTACGAAAGTACGCAC ((((((....)))..))) | 49.9 | -14.5 |
| GAGCTGGGAAACTGGCTC ((((..(....)..)))) | 46.7 | -27.6 |
| GATCCTCTTCAGGATC ((((((....)))))) | 51.3 | -38.2 |
| GCGGCGGTCCGC ((((....)))) | 58.7 | -17.6 |
| GTTAATGGAAACATTAGC (.(((((....))))).) | 34.8 | -20.7 |
| GACAGCGAAAGCTGAGTC ((((((....)))..))) | 39.2 | -8.14 |
| GAGCGTGGAAACGCGCTC (((((.(....).))))) | 66.7 | -21.7 |
| GATCCCGCAGGGGATC ((((((....)))))) | 65.5 | -15.7 |
